The subject of data set [1] is L1210. Nature of the data set: Activity against caspase-mediated apoptosis in mouse L1210 cells. It is filed as functional.
Data set [2] deals with L1210. Nature of the data set: Cytotoxicity against mouse L1210 cells. Conditions: for log(1/ID50): mouse, l1210.
Data set [3] has as its system L1210. The data set can be described thus: Activity against caspase-mediated apoptosis in mouse L1210 cells at 0.1 mM. It is filed as functional.
Data set [4] is described as follows: Cytotoxicity against human CEM/VLB cells.
Data set [5] concerns HL-60. Nature of the data set: Cytotoxicity against human HL60 cells. The format is cell-based. The gist of the method: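 HL-60 cells grown at 37 °C in RPMI with L-glutamine and 10% FBS, then seeded at (2–5) × 10⁴ cells/mL, in duplicate, at eight or more concentrations. Compounds were diluted in unsupplemented RPMI and added 1:10. After 48 h of continuous exposure, CyQUANT GR nucleic-acid dye fluorescence was read (ex 485/em 530 nm). IC50 is the concentration giving 50% lower fluorescence than controls, taken from the dose-response curve.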

Another data set has as its system CCRF-CEM. Nature of the data set: Cytotoxicity against human CCRF-CEM cells.
The test system of data set [6] is L1210. Nature of the data set: Induction of apoptosis in mouse L1210 cells at 151 uM. It is filed as functional. The gist of the method:
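L1210 cells at 4 × 10⁴ cells/mL were incubated with or without the phenol for 12 h at 37 °C. Caspase activity was then measured in a homogeneous fluorimetric assay: DEVD-rhodamine 110 substrate in incubation buffer was added for 2 h at 37 °C, and fluorescence was read at 521 nm with excitation at 490 nm.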

In data set [7] the test system is HL-60. The data set can be described thus: Induction of DNA fragmentation in human HL60 cells after 16 hrs. Particulars: HL-60, 16 h. It is filed as functional, cell-based.
For a further data set, the system named is MCF7. Nature of the data set: Cytotoxicity against human MCF7 cells.

Take `O=[N+]([O-])c1cccc(O)c1` [3-NITRO-PHENOL]: the “log(1/ID50)” value with L1210 [1] came out at 0.79; in the data set with L1210 [2], 3.48. The compound further yielded an Activity in the data set with L1210 [3] of less than 15%.
Regarding `Cl.Nc1ccc(O)cc1` [4-AMINOPHENOL HYDROCHLORIDE], the “log(1/ID50)” value in data set [4] is reported as 1.94; in the data set on HL-60 [5] it was 4.5; with L1210 [2], 5.09; with CCRF-CEM, 4.61. In the data set with L1210 [3], this compound showed an Activity of less than 15%.
In the case of `N#Cc1ccc(O)cc1` [4-CYANOPHENOL], the “log(1/ID50)” value in the data set on L1210 [1] is recorded as 0.1; with L1210 [2] it was 3.44. This compound displayed an Activity with L1210 [3] of less than 15%.
Consider `CC(=O)c1ccc(O)cc1` [4-HYDROXYACETOPHENONE], for which the “log(1/ID50)” value with L1210 [1] was found to be 0.03. The compound further had an Activity in the data set with L1210 [3] of less than 15%.
For `CC(C)(c1ccc(O)cc1)c1ccc(O)cc1` [BISPHENOL A], the “log(1/ID50)” value in data set [4] is recorded as 3.96; with CCRF-CEM, 4.18. The compound further yielded an Activity with L1210 [3] of less than 15%.
A word on the IC50: it is the concentration at which inhibition is half-maximal. Lower therefore signals greater potency. For the compound `COc1ccc(O)c(C(C)(C)C)c1.COc1ccc(O)cc1C(C)(C)C` [BUTYLATED HYDROXYANISOLE], the figures for the “log(1/ID50)” value in the data set with L1210 [1] and with L1210 [2] were 2.71 and 3.82, respectively. The compound also had an Activity in the data set on L1210 [6] of 15%. Also, 1380 µM corresponded to half-maximal inhibition in the data set on HL-60 [7] (IC50).
As for `Cc1cc(C(C)(C)C)c(O)c(C(C)(C)C)c1` [BUTYLATED HYDROXYTOLUENE], the “log(1/ID50)” value with L1210 [1] was 2.09; in the data set on L1210 [2], 4.04. Besides, the IC50 with L1210 [2] (Mus musculus, L1210) stood at 91.2 µM; with HL-60 [7], 3180 µM.
Regarding `CC/C(=C(/CC)c1ccc(O)cc1)c1ccc(O)cc1` [DIETHYLSTILBESTROL], the “log(1/ID50)” value in the data set on HL-60 [5] was found to be 4.
Regarding `C[C@]12CCc3c(ccc4cc(O)ccc34)[C@@H]1CCC2=O` [EQUILENIN], in the data set with HL-60 [5], the “log(1/ID50)” value was determined as 3.9.
On the same count and under the same terms, then `C[C@]12CC[C@@H]3c4ccc(O)cc4CC[C@H]3[C@@H]1CC[C@@H]2O` [ESTRADIOL], with 3.6.
As for `COc1ccccc1O` [GUAIACOL], the “log(1/ID50)” value in the data set with L1210 [1] is 2.41. In the data set on L1210 [3], this compound displayed an Activity of less than 15%.
Regarding `COc1ccc(O)cc1` [MEQUINOL], the “log(1/ID50)” value in data set [4] is reported as 4.36; with L1210 [1], 0.02; in the data set with HL-60 [5] it was 3.6; in the data set with CCRF-CEM, 4.41. For the same compound, the Activity in the data set on L1210 [3] is reported as less than 15%.
Regarding `CC(=O)Nc1cccc(O)c1` [METACETAMOL], the “log(1/ID50)” value in the data set on L1210 [1] was determined as 1.1; in the data set on L1210 [2], 2.65. The compound further returned an Activity in the data set on L1210 [3] of less than 15%.
The corresponding values for `Cc1cccc(O)c1` [METACRESOL] are 0.45, 3.54 and less than 15%.
For `Cc1ccccc1O` [ORTHOCRESOL], the figures for the “log(1/ID50)” value in the data set on L1210 [1] and with L1210 [2] were 1.87 and 3.52, respectively. In the data set on L1210 [3], this compound gave an Activity of less than 15%.
For the compound `O=[N+]([O-])c1ccc(O)cc1` [P-NITROPHENOL], the “log(1/ID50)” value stood at 3.36 in data set [4], 1 in the data set on L1210 [1], 3.45 with L1210 [2] and 3.28 in the data set on CCRF-CEM. This compound had an Activity with L1210 [3] of less than 15%.
`Oc1ccc(Cl)cc1` [PARACHLOROPHENOL]: the “log(1/ID50)” value was 3.89 in [4], 4.29 in the data set on L1210 [2] and 3.45 in the data set with CCRF-CEM. The compound further displayed an Activity with L1210 [3] of less than 15%.
As for `Oc1ccccc1` [PHENOL], the “log(1/ID50)” value in [4] is reported as 2.65; in the data set with MCF7, 2.56; in the data set with L1210 [1] it was -0.2; with HL-60 [5], 3.05; in the data set on L1210 [2], 3.27; in the data set on CCRF-CEM, 3.27. The same compound displayed an Activity in the data set on L1210 [3] of less than 15%.
In the case of `Nc1ccccc1O` [QUESTIOMYCIN B], the results for the “log(1/ID50)” value in the data set with L1210 [1] and in the data set on L1210 [2] were 2.29 and 5.16, respectively. Also, the Activity in the data set with L1210 [3] is on record as less than 15%.
The corresponding values for `Oc1cccc(O)c1` [RESORCINOL] are 0.79, 3.46 and less than 15%.
In the case of `Cc1ccc(O)cc1` [p-CRESOL], the “log(1/ID50)” value in [4] came out at 4.05; with HL-60 [5], 3.35; in the data set on L1210 [2], 3.85; with CCRF-CEM it was 3.82. Moreover, in the data set with L1210 [3], the Activity was less than 15%.

The values are drawn from ChEMBL document CHEMBL1139474, “Cellular apoptosis and cytotoxicity of phenolic compounds: a quantitative structure-activity relationship study” (J Med Chem, 2005).
